Measurements taken from ChEMBL document CHEMBL3244378, “Antiestrogens and antiestrogen metabolites: preparation of tritium-labeled (+/-)-cis-3-[p-(1,2,3,4-tetrahydro-6-methoxy-2-phenyl-1-naphthyl)phenoxyl]-1,2-propanediol (U-23469) and characterization and synthesis of a biologically important metabolite” (J Med Chem, 1979).

How the values were obtained:
[1] = biological target: T1, Estrogen receptor (Rattus norvegicus) (UniProt P06211); assay: Displacement of [3H]-estradiol from estrogen receptor in rat uterine cytosol at 10^-4 to 10^-10 M after 16 hrs relative to estradiol; details: Uterus
T1 sequence (whole entry): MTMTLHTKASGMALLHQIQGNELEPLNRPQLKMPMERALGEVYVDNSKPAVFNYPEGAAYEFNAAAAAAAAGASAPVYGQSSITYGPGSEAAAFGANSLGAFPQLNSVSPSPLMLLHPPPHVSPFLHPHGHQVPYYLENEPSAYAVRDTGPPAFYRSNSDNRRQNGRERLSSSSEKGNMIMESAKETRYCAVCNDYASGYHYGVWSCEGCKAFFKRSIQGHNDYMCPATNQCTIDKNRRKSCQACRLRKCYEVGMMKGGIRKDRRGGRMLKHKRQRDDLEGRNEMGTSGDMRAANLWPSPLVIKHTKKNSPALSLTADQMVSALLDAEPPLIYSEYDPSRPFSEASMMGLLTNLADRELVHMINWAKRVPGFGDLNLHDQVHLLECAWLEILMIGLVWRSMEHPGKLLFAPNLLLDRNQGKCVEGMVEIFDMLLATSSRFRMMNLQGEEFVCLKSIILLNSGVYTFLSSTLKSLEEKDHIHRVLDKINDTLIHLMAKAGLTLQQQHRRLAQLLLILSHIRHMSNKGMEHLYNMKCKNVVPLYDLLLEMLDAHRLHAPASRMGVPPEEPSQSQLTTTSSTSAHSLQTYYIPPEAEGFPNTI

[2] = system: Serum; assay: Drug metabolism in rat serum assessed as metabolite level at 25 ug, sc after 1 hr by TLC analysis; format: ADME, organism-based; details: in vivo
Procedure, shortened: (§1)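 Immature rats given tritiated antiestrogen, 25 μg sc per rat. At 1 and 13 h, serum was prepared and extracted with ethyl acetate. Uteri were homogenized, the nuclear pellet washed three times, then extracted with ethanol. Extracts were concentrated, run on silica gel TLC in anesthetic ether–ethanol (98:2), and radioactivity counted by liquid scintillation.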

[3] = Drug metabolism in rat uterine nuclear fraction assessed as 1-(p-Hydroxyphenyl)-2-phenyl-6-methoxy-1,2,3,4-tetrahydronaphthalene level at 25 ug, sc after 18 hrs by TLC analysis; format: ADME, organism-based; details: in vivo
[4] = Drug metabolism in rat uterine nuclear fraction assessed as 1-[p-(2,3-Dihydroxyphenyl)phenyl]-2-phenyl-6-methoxy-1,2,3,4-tetrahydronaphthalene level at 25 ug, sc after 18 hrs by TLC analysis; format: ADME, organism-based; details: in vivo
[5] = Drug metabolism in rat uterine nuclear fraction assessed as (5R,6S)-5-(4-hydroxyphenyl)-6-phenyl-5,6,7,8-tetrahydronaphthalen-2-ol level at 25 ug, sc after 18 hrs by TLC analysis; format: ADME, organism-based; details: in vivo
[6] = Drug metabolism in rat uterine nuclear fraction assessed as metabolite level at 25 ug, sc after 1 hr by TLC analysis; format: ADME, organism-based; details: in vivo
Procedure, shortened: as §1

[7] = Drug metabolism in rat uterine nuclear fraction assessed as metabolite level at 25 ug, sc after 13 hrs by TLC analysis; format: ADME, organism-based; details: in vivo
Procedure, shortened: as §1

[8] = Drug uptake in rat estrogen receptor expressing uterine at 25 ug, sc after 13 hrs by high salt sucrose density gradient analysis in presence of unlabeled estradiol; format: ADME, organism-based, Uterus; details: in vivo
Procedure, shortened: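 Rats pretreated 1 h in vivo with 5 μg unlabeled estradiol or saline vehicle, then given 25 μg tritiated antiestrogen sc. Uteri excised; washed 800g nuclear pellet extracted 1 h at 0 °C with buffer containing 0.4 M KCl. Extract charcoal-dextran treated, ¹⁴C ovalbumin and γ-globulin markers added. High-salt sucrose gradients spun 17 h, 4 °C, 270000g; 5S binding read.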

[9] = Drug metabolism in rat uterine nuclear fraction assessed as 3-(4-((1R,2S)-6-hydroxy-2-phenyl-1,2,3,4-tetrahydronaphthalen-1-yl)phenoxy)propane-1,2-diol level at 25 ug, sc after 18 hrs by TLC analysis; format: ADME, organism-based; details: in vivo

Structure (SMILES)	RBA [1]	also measured
COc1ccc2c(c1)CC[C@@H]1[C@@H]2CC[C@]2(C)[C@@H](O)CC[C@@H]12	3	
CC[C@H](c1ccc(O)cc1)[C@@H](CC)c1ccc(OCC(O)CO)cc1 (relative stereo)	6.9	
CC[C@H](c1ccc(O)cc1)[C@@H](CC)c1ccc(O)cc1	300	
CC[C@H](c1ccc(O)cc1)[C@@H](CC)c1ccc(OC)cc1 (relative stereo)	19.3	

More lines, main results first:

RBA [1]	Structure (SMILES)	also measured
39.1	OCC(O)COc1ccc([C@@H]2c3ccc(O)cc3CC[C@@H]2c2ccccc2)cc1 (stereo partly specified)	
0.1	COc1ccc2c(c1)CC[C@H](c1ccccc1)[C@@H]2c1ccc(OCC(O)CO)cc1 (mixture of isomers)	Drug metabolism [2]: metabolite_detected; Drug metabolism [3]: metabolite_detected; Drug metabolism [4]: metabolite_detected; Drug metabolism [5]: metabolite_detected; Drug metabolism [6]: metabolite_detected; Drug metabolism [7]: metabolite_detected; Drug metabolism [8]: metabolite_detected; Drug metabolism [9]: metabolite_detected
29.8	Oc1ccc([C@@H]2c3ccc(O)cc3CC[C@@H]2c2ccccc2)cc1	
0.24	COc1ccc2c(c1)CC[C@H](c1ccccc1)[C@@H]2c1ccc(O)cc1	
